Screening results deposited in PubChem by Johns Hopkins Ion Channel Center.
MrgX1 allo act – human MrgX1 positive allosteric modulation, primary screen; Q96LB2; MrgX1-HEK293, Fluo-4 calcium flux, FDSS; active compounds read high; B-score at 10 µM; 310,000 compounds, 0.63% hits; AID 588675;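 active means plate-corrected calcium response at least 3 library SD above typical, normal starting fluorescence, not activating the receptor alone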;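 further: compound read alongside a low EC10 to EC30 dose of BAM8-22 agonist; peak minus trough fluorescence over baseline measured at the second addition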
Target sequence (Q96LB2 whole entry, looked up): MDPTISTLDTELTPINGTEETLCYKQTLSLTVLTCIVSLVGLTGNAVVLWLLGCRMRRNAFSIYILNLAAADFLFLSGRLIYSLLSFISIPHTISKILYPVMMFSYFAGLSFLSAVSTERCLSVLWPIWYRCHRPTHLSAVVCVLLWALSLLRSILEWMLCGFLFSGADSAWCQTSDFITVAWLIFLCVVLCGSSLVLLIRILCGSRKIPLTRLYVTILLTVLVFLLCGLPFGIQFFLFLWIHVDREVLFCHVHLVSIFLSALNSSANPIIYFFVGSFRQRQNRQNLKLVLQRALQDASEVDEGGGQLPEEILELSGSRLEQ
MrgX1 antag – blocks BAM8-22 activation of human MrgX1 receptor; B-score at 10 µM; Q96LB2; 310,000 compounds, 1.3% hits; MRGX1-HEK293 calcium flux, Fluo-4, BAM8-22 antagonism; active compounds read low; AID 588676;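 active means calcium-response B-score plate-corrected more than 3 library SD below zero, starting fluorescence within 5 deviations, no agonist response on first addition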;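 further: peak minus trough fluorescence over baseline after final BAM8-22 challenge near maximal dose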
MrgX1 agonist – activates human MrgX1 receptor signaling | Q96LB2 | MrgX1-HEK293 cells, Fluo-4 calcium fluorescence, agonist mode; active compounds read high | B-score at 10 µM | 310,000 compounds, 0.44% hits | AID 588627;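 active means calcium response B-score plate-corrected fluorescence ratio at least 3 library SD, with starting fluorescence B-score inside 5 SD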
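Test system: HEK293 cells stably expressing human MrgX1 receptor; Input: fifteen thousand cells per well; Dosing: compound delivered in addition one of three; Schedule: overnight seeding, then 1 h dark dye loading; Technique: Fluo-4 NW calcium fluorescence; Measure: B-scored fluorescence response ratio; Controls: positive and negative controls per plate.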
RGS4 pot – potentiators or activators of RGS4 | HEK293 M3R/inducible RGS4, carbachol calcium flux Fluo4; active compounds read low | B-score at 10 µM | 310,000 compounds, 0.92% hits;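 active means B-score of the integrated calcium signal more than 4 SD below the library mean, with starting fluorescence not abnormally high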;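 further: negative B-score means reduced calcium response which marks RGS4 activation or potentiation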
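test system = HEK293 cells with stable M3R and inducible RGS4 | schedule = recording 10 s baseline at 1 Hz, 100 s post-agonist | technique = Fluo4-AM (2 µM) calcium-flux fluorescence, kinetic read | measure = Agonist-evoked peak-minus-minimum fluorescence over baseline, integrated ratio, B score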
RGS4 inh – inhibitors of human RGS4; AID 463165; HEK293 M3R/RGS4 inducible, Fluo-4 calcium flux; active compounds read high; triggered by carbachol at its EC20; B-score at 10 µM; 310,000 compounds, 0.45% hits;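 active means B-score, a plate-corrected calcium signal, over three deviations above library mean, with baseline fluorescence within five deviations of library mean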;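 further: RGS4 expression induced by doxycycline in cells with stable M3 receptor; B-score is computed from the integrated fluorescence ratio over baseline after carbachol; higher B-score means a larger calcium signal and so more RGS4 inhibition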
Target sequence (P49798 whole entry, looked up): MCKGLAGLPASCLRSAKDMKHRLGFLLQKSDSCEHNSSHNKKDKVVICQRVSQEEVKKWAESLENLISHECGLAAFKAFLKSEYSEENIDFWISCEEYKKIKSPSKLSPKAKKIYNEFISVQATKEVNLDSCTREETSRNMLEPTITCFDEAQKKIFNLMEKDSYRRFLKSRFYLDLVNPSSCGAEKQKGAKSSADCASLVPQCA
MrgX1 antag conf – confirmation of human MrgX1 receptor antagonists. shares compounds with MrgX1 antag. MrgX1-HEK293, BAM8-22 calcium flux, Fluo-4; active compounds read low. remaining BAM8-22 calcium response % of control (active compounds read low), % at 10 µM. 2,300 compounds, 19% hits. AID 602420;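 active means remaining agonist calcium response no higher than 100% minus 3 SD of agonist-only control wells, with starting fluorescence near control levels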;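 further: agonist BAM8-22 given at a near maximal EC90 to ECmax level; peak minus minimum fluorescence divided by baseline after agonist addition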
HEK293 Ca flux – activity in parental HEK293 cells lacking MrgX1 | shares compounds with MrgX1 antag | Fluo-4 calcium fluorescence, FDSS | fluorescence ratio F(max-min)/F0 at 10 µM | 4,000 compounds, 2% hits | AID 624111;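 active means duplicate-averaged calcium fluorescence ratio at least three times the standard deviation of buffer wells, a nonspecific response in parental cells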
HEK293 Ca counter – counter-screen for MrgX1 allosteric activators: effect in parental HEK293 cells; shares compounds with MrgX1 antag; parental HEK293 calcium flux, Fluo-4 fluorescence ratio; active compounds read high; fluorescence ratio F(max-min)/F0 at 10 µM; 4,000 compounds, 0.4% hits; AID 624114;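 active means calcium fluorescence ratio, averaged over duplicates, at least 3 SD of the buffer-well ratio, meaning a nonspecific response in receptor-free cells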;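 further: untransfected parental HEK293 lacking MrgX1 used as counterscreen for MrgX1 allosteric activators; fluorescence change taken during the second addition on a kinetic imager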
HEK293 Ca cntr2 – MrgX1 activator counter-screen hit in parental HEK293 cells | shares compounds with MrgX1 antag | Fluo-4 calcium fluorescence (FDSS); active compounds read high | fluorescence ratio F(max-min)/F0 at 10 µM | 4,000 compounds, 8.7% hits;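 active means calcium fluorescence ratio at least three times the spread of buffer wells, meaning a non-specific response in parental cells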
The depositor's hits bear a star; i = inactive; x = not tested or not shown. Hits are enriched below; roughly 3.5% of the tested compounds scored in any of these assays.

SMILES	MrgX1 allo act	MrgX1 antag	MrgX1 agonist	RGS4 pot	RGS4 inh	MrgX1 antag conf	HEK293 Ca flux	HEK293 Ca counter	HEK293 Ca cntr2
NC(=O)SCC(=O)Nc1ccc(Cl)c(Cl)c1	i	i	i	x	x	x	x	x	x
O=C1CC(c2cccc(Oc3ccccc3)c2)NC(=O)N1 (stereo not drawn)	i	-8.2*	i	i	i	i	i	i	i
CC(=O)Nc1cccc(C(=O)OC(C)C(=O)NC(=O)NC2CCCCC2)c1 (stereo not drawn)	i	-9.9*	i	i	i	i	i	i	i
Cc1nn(-c2ccccc2)c(C)c1/C=N/NC(=O)c1ccccc1O	i	i	i	i	i	x	x	x	x
COc1ccc(CCNC(=O)C2CCCN2S(=O)(=O)c2ccc(F)cc2)cc1OC (stereo not drawn)	i	-9*	i	i	i	i	i	i	i
Cc1nc(C)c(-c2nnc(-c3ccccc3Cl)o2)cc1C(=O)NN	i	i	i	i	i	x	x	x	x
CCn1c(Cc2cccs2)nnc1SCC(=O)NC1CC1	i	i	i	i	i	x	x	x	x
O=C(CNC(=O)C12CC3CC(CC(C3)C1)C2)N/N=C\c1ccccn1	i	i	i	i	i	x	x	x	x
CCN(CC)CCCN(Cc1cc2cc3c(cc2[nH]c1=O)OCO3)C(=S)NCCOC	i	i	i	i	i	x	x	x	x
Cc1[nH]c(=O)nc(SCc2ccc(Cl)c(Cl)c2)c1C#N	i	-7*	i	i	i	i	i	i	i
CN(C)CCCNCCCNC(=O)/C(=N\O)c1ccccc1	i	i	i	i	i	x	x	x	x
COc1cccc(/C=C(/C(=O)OCC(=O)NCC2CCCO2)c2ccccc2)c1 (stereo not drawn)	i	i	i	i	i	x	x	x	x
CCOC(=O)c1ccc(-n2ncc(C(=O)OCC)c2N)cc1	i	i	i	i	i	x	x	x	x
OCCC1CN(C/C=C/c2ccco2)CCN1Cc1ccccc1 (stereo not drawn)	i	-5.2*	i	i	i	i	i	i	i
COc1ccccc1NC(=O)C1=C(C)Nc2nc(-c3cccs3)nn2C1c1cccnc1 (stereo not drawn)	i	-5.2*	i	i	i	i	i	i	i
CCOC(=O)C1CCCN(CC(=O)c2c[nH]c3ccc(C)cc23)C1 (stereo not drawn)	i	i	i	i	i	x	x	x	x
O=C(C1CCCN(Cc2ccc3c(c2)OCO3)C1)N1CCCC1 (stereo not drawn)	i	i	i	i	i	x	x	x	x
COc1cc(/C=N/NC(=O)c2cc[n+]([O-])cc2)ccc1O	i	i	i	i	i	x	x	x	x
CCc1c(C)sc(NC(=O)c2ccoc2C)c1C(N)=O	i	-5.9*	i	i	i	i	i	i	i
CN(C)C1C(=O)c2ccccc2C1=O	i	-5*	i	i	i	i	i	i	i
C/C=C/c1ccc(Oc2nnnn2-c2ccc(C(=O)O)cc2)c(OC)c1	i	-4.6*	i	i	i	i	i	i	i
Cc1ccc(CNc2oc(-c3cccs3)nc2C#N)cc1	i	-5.4*	i	i	i	i	i	i	i
C=CCNC(=O)c1ccc(-n2cccc2)cc1	i	-8*	i	i	i	i	i	i	i
COC(=O)c1ccc(C2C(C(=O)c3cc4ccccc4o3)=C(O)C(=O)N2c2cc(C)on2)cc1 (stereo not drawn)	i	-5.2*	i	i	i	82%*	i	i	i
O=c1c2cc(Cl)cc(Cl)c2nc2n1CCC2	i	i	i	i	i	x	x	x	x
SMILES	MrgX1 allo act	MrgX1 antag	MrgX1 agonist	RGS4 pot	RGS4 inh	MrgX1 antag conf	HEK293 Ca flux	HEK293 Ca counter	HEK293 Ca cntr2
O=C(COc1cc(Cl)ccc1Cl)Nc1nnc(C2CC2)s1	i	-4.6*	i	i	i	i	i	i	i
CCc1ccc(/C=N/NC(=O)C(=O)NCCCN2CCOCC2)cc1	i	i	i	i	i	x	x	x	x
CC1CCCCN1S(=O)(=O)c1ccc2[nH]c(=O)cc(C(=O)NCCCN3CCCCCC3)c2c1 (stereo not drawn)	i	i	i	i	i	x	x	x	x
O=C(CN(c1ccccn1)S(=O)(=O)c1ccc(F)cc1)Nc1ccccc1	i	-6*	i	i	i	i	i	i	i
Cc1cc(C)nc(/N=C(\N)Nc2ccc([N+](=O)[O-])cc2)n1	i	i	i	i	i	x	x	x	x
CS(=O)(=O)N1CCC2(CC1)OCCN2S(=O)(=O)c1ccccc1	i	-6.9*	i	i	i	i	i	i	i
COc1cccc(-c2nc(CS(=O)(=O)CC(=O)N3CCOCC3)c(C)o2)c1	i	i	i	i	i	x	x	x	x
COC(=O)C1CCN(S(C)(=O)=O)CC1	i	-4.6*	i	i	i	i	i	i	i
COC(=O)c1ccccc1NC(=O)c1ccc2c(c1)OCCCO2	i	-10*	i	i	i	i	i	i	i
Cc1c(C(=O)Nc2cccc(N(C)S(C)(=O)=O)c2)cccc1[N+](=O)[O-]	i	i	i	i	i	x	x	x	x
Nc1ccc(Oc2ccc(F)cc2)nc1	i	i	i	i	i	x	x	x	x
Nc1nonc1-c1noc(CCCN2C(=O)c3ccccc3C2=O)n1	i	-6.6*	i	i	i	i	i	i	i
O=C(Nc1ccc([N+](=O)[O-])cc1)c1cc(-c2ccccn2)nc2c(Cl)cccc12	i	i	i	i	i	x	x	x	x
Cc1ccc(C)c(S(=O)(=O)N2CCN(C(=O)c3cncc(Br)c3)CC2)c1	i	i	i	i	i	x	x	x	x
COc1ccc(S(=O)(=O)N2CCC3(CC2)OCCN3S(=O)(=O)c2ccccc2)cc1OC	i	i	i	i	i	x	x	x	x
